From PubChem
Efa HMGR inh: inhibitors of E. faecalis class II HMGR, primary screen, biochemical, Enterococcus faecalis; HMG-CoA reductase (Enterococcus faecalis, mvaE); purified E. faecalis HMGR, NADPH absorbance 340 nm kinetic; inhibition, % at 10 µM; 190,000 compounds, 0.41% hits; AID 1066, 2008;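 active = inhibition above a set limit, the median over all tested compounds plus 3 SD, cut at about 9.5% in these data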;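 also: enzyme runs in reverse so mevalonate oxidation gives rising NADPH absorbance; 0% = complete reaction with DMSO and 100% = background rate lacking mevalonate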
bCat nuc transl: modulators of beta-catenin nuclear translocation, primary screen, imaging, HeLa cells, immunofluorescence, high-content | AID 1665, 2009 | nuclear translocation activity, % at 5 µM | 190,000 compounds, 0.3% hits;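 active = nuclear translocation activity above 50% at 5 µM, with a well cell count of 50 or more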;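 also: per-cell ratio of nuclear to cytoplasmic median beta-catenin stain intensity; plate controls were DMSO negative control for no effect and GSK-3 inhibitor IX positive control for full effect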
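System: HeLa cells, endogenous beta-catenin; compound dosing: 5 µM primary single dose, 0.1% DMSO, 0.02–20 µM confirmation series; incubation: 24 h compound exposure at 37°C, 5% CO2; signal: beta-catenin immunofluorescence imaging with DAPI; evaluation: % activation, nuclear-to-cytoplasmic median beta-catenin signal ratio per cell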
MT stabilize HCS: microtubule stabilizers in HeLa cells, primary screen, imaging, high-content imaging. HeLa tubulin immunostaining HCS, 24 h; share of cells brighter than vehicle mean+2SD. % tubulin-high responders, % at 10 µM. 200,000 compounds, 0.83% hits. AID 2205, 2009;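 active = plate Z-score above 3 for both tubulin-high and condensed-nucleus cell shares, with cell loss under 80%, at 10 µM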;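 also: anti alpha tubulin signal scored within the nucleus-defined area of each cell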
EP2 mod: EP2 receptor modulators, cAMP readout, primary screen, cell-based, HTRF cAMP, PGE2 stimulation; Prostaglandin E2 receptor EP2 subtype (Homo sapiens), P43116; EP2-expressing cells, cAMP HTRF FRET, PGE2 co-stimulation; induction, % at 25 µM; 260,000 compounds, 0.83% hits; AID 940, 2007;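 active = compounds whose cAMP rise, as percent of the full-agonist control response, exceeds 60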;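 also: rat C6 glioma line stably carrying human EP2 under a CMV promoter; the protocol text gives 20 µM as final concentration; 100% = response of wells given 1 µM PGE2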
Target sequence (P43116 whole entry, looked up): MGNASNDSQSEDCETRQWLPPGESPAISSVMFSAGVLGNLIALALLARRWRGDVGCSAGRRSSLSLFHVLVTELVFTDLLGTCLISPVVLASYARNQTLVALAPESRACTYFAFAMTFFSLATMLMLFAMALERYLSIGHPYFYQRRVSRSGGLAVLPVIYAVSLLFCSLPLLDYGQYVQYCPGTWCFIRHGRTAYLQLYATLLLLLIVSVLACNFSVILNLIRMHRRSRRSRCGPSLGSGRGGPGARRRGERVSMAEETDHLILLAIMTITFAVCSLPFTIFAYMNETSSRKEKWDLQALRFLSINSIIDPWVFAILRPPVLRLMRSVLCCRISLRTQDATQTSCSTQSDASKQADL
Tb hexokinase: Trypanosoma brucei hexokinase 1 inhibitors, primary screen, biochemical, G6PDH-coupled NADH absorbance, MLSCN library. hexokinase 1 [Trypanosoma brucei]. recombinant TbHK1, G6PDH-coupled NADH A340. inhibition, % at 10 µM. 220,000 compounds, 0.11% hits;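 active = inhibition of 50% or more in the single-dose primary screen; inactive = inhibition below 50%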
PGE2 EP2 inh: human EP2 receptor antagonists, primary screen, TR-FRET cAMP, C6 glioma cells; Prostaglandin E2 receptor EP2 subtype (Homo sapiens), P43116; C6 glioma cells expressing human EP2; cells stimulated with saturating PGE2; inhibition, % at 25 µM; 260,000 compounds, 0.52% hits;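 active = percent inhibition above 40 after rounding to a whole number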;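 also: rat C6 glioma host cells with rolipram phosphodiesterase inhibitor present; the protocol text gives 20 µM as final concentration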
EP2 confirm: cAMP induction in EP2, EP4, beta2-AR and parental cells, confirmation, counter-screen for EP2 modulator project, cell-based, five parallel assays, C6 glioma, HEK293; shares compounds with EP2 mod; cAMP HTRF induction; plus low (about EC15) PGE2 agonist; calls only at 20 µM (by protocol); 1,300 compounds, 47% hits;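 active = cAMP induction above 50% in the main assay while under 30% in all four parallel counter assays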;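 also: rat C6 glioma cells stably expressing human EP2 receptor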
Numbers without * were called inactive. The list is not random: actives were taken first. Their share in the collection is about 2.4%.

Screening O=c1[nH]c(N/N=C/c2ccccc2)nc2ccccc12 returned Efa HMGR inh -4, bCat nuc transl 1, MT stabilize HCS 2, EP2 mod 69*, Tb hexokinase -17, PGE2 EP2 inh 6 and EP2 confirm active.
`CCOC(=O)c1cc(CC)sc1NC(=O)c1ccc(N2CCOCC2)c([N+](=O)[O-])c1` gave Efa HMGR inh -2, bCat nuc transl -3, MT stabilize HCS 3, EP2 mod 47, Tb hexokinase -20 and PGE2 EP2 inh 11.
Screening O=C(Cc1ccccc1)Nc1ccccc1Sc1ccccc1 returned Efa HMGR inh -4, bCat nuc transl -2, MT stabilize HCS 3, EP2 mod 53, Tb hexokinase 12 and PGE2 EP2 inh 3.
For CCCN1/C(=C/c2ccc3ccc(OC)cc3[n+]2CCC)Sc2cc(C)ccc21 the results were EP2 mod -71 and PGE2 EP2 inh 26.
For CCCCc1n[nH]c(=S)n1Cc1ccc(Cl)cc1 the results were Efa HMGR inh 0, bCat nuc transl 0, MT stabilize HCS 3, EP2 mod 52, Tb hexokinase 4, PGE2 EP2 inh 6 and EP2 confirm inactive.
Screening CC(c1cccs1)N(Cc1ccco1)C(=S)Nc1ccccc1Cl (stereo not given) returned Efa HMGR inh -1, bCat nuc transl 0, MT stabilize HCS 2, EP2 mod 57, Tb hexokinase 7 and PGE2 EP2 inh 11.
Screening CCSc1nnc(-c2ccc(Cl)cc2)c2ccccc12 returned Efa HMGR inh 1, bCat nuc transl 0, MT stabilize HCS 3, EP2 mod 66*, Tb hexokinase -4, PGE2 EP2 inh 3 and EP2 confirm inactive.
OC(COc1ccccc1)Cn1c2ccccc2c2ccccc21 (stereo not given) was read as Efa HMGR inh -4, bCat nuc transl -4, MT stabilize HCS 3, EP2 mod 71*, Tb hexokinase 22, PGE2 EP2 inh 11 and EP2 confirm active.
CCOC(=O)CSc1nc(-c2ccccc2)nc2ccccc12 was read as Efa HMGR inh -3, MT stabilize HCS 3, EP2 mod 70*, Tb hexokinase -2, PGE2 EP2 inh 5 and EP2 confirm active.
For CCC(=O)N(CC)c1nc(-c2cc(OC)ccc2OC)cs1 the results were Efa HMGR inh 0, bCat nuc transl 0, MT stabilize HCS 4, EP2 mod 78*, Tb hexokinase 8, PGE2 EP2 inh 7 and EP2 confirm active.
`CCn1cc(CNC(=O)CCCSc2nc(-c3ccco3)cc(C(F)(F)F)n2)cn1` gave EP2 mod -23 and PGE2 EP2 inh 25.
Screening Clc1ccc(-c2nnnn2-c2ccc(Cl)cc2)cc1 returned bCat nuc transl 1, EP2 mod -43, Tb hexokinase -7 and PGE2 EP2 inh 7.
COc1ccc2cc(CN(Cc3ccco3)C(c3nnnn3C3CCCCC3)C(C)C)c(=O)[nH]c2c1 (stereo not given) was read as Efa HMGR inh -1, MT stabilize HCS 1, EP2 mod 66*, Tb hexokinase -1, PGE2 EP2 inh 11 and EP2 confirm active.
`CCCc1nc(SC2CCCC2)c2c(=O)n(C)c(=O)n(C)c2n1` gave Efa HMGR inh -4, bCat nuc transl 3, MT stabilize HCS 2, EP2 mod 79*, Tb hexokinase 3, PGE2 EP2 inh 7 and EP2 confirm active.
`CCOC(=O)c1cnc(SCC(=O)Nc2ccc(Br)cc2)nc1N` gave EP2 mod -104 and PGE2 EP2 inh 11.
COc1cc2nc(N3CCN(C(=O)C4CCCO4)CC3)nc(N)c2cc1OC (stereo not given) was read as Efa HMGR inh -3, bCat nuc transl -1, MT stabilize HCS 5, EP2 mod 6, Tb hexokinase -19, PGE2 EP2 inh 18 and EP2 confirm inactive.
For CCn1c2ccccc2c2nc3ccccc3nc21 the results were Efa HMGR inh -1, bCat nuc transl 1, MT stabilize HCS 12, EP2 mod 62*, Tb hexokinase -11, PGE2 EP2 inh 6 and EP2 confirm inactive.
